In series [1] the test system is HepG2. The series can be described thus: Inhibition of oleic acid-induced total cholesterol level in human HepG2 cells at 10 uM. The format is functional, cell-based. In outline:
(§1)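 HepG2 cells at 70–80% confluence exposed to 100 μM oleic acid in DMEM for 12 h, then compound at 10 μM plus 100 μM oleic acid for 6 h. Statin positive control. Intracellular total cholesterol and triglyceride measured with commercial kits. n = 3, experiment repeated in triplicate, mean ± SEM.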

The test system of series [2] is HepG2. Nature of the series: Inhibition of oleic acid-induced triglyceride level in human HepG2 cells at 10 uM. The format is functional, cell-based. In outline:
as §1

Series [3] has as its system HepG2. Nature of the series: Inhibition of oleic acid-induced lipid accumulation in human HepG2 cells at 10 uM by oil red O staining analysis. The format is functional, cell-based. In outline:
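HepG2 cells in DMEM with 10% FBS and penicillin/streptomycin, grown to 70–80% confluence, preloaded with 100 μM oleic acid for 12 h, then given compound at 10 μM in DMEM/100 μM oleic acid for another 6 h. Statin positive control and DMEM/oleic acid blank. Oil Red O staining read by spectrophotometry at 358 nm. n = 8, experiment repeated in triplicate, mean ± SEM.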

Series [4] has as its system HepG2. Nature of the series: Cytotoxicity against human HepG2 cells upto 100 uM by MTT assay. In kind it is cell-based.
For series [5], the system named is HepG2. Nature of the series: Decrease in SREBP-1c mRNA level in human HepG2 cells by RT-PCR analysis. In kind it is functional, cell-based.
Series [6] relates to HepG2. The series can be described thus: Decrease in fatty acid synthase mRNA level in human HepG2 cells by RT-PCR analysis. The format is functional, cell-based.
Series [7] relates to HepG2. The series can be described thus: Decrease in acetyl-CoA carboxylase mRNA level in human HepG2 cells by RT-PCR analysis. In kind it is functional, cell-based.

Activity calls are given as the source filed them. No cut-off for these calls is given here.

Turning to `CCC[C@H](O)[C@H](O)/C=C/c1cccc(OC)c1CO`, the inhibition entry in the series with HepG2 [1] is “inactive”. For the same compound, the inhibition result with HepG2 [2] and in the series on HepG2 [3] was “Active” each time. In addition, the Activity entry in the series on HepG2 [4] is “Non-toxic”.

With `C=C(C)[C@H]1COc2c(C)cc(O)c(C(=O)c3c(O)ccc(CC=C(C)C)c3O)c2[C@@H]1O`, the inhibition entry in the series with HepG2 [5], in the series on HepG2 [6], with HepG2 [1], in the series on HepG2 [2], in the series on HepG2 [3] and in the series on HepG2 [7] was “Active” in each case. Also, the Activity entry with HepG2 [4] is reported as “Non-toxic”.

Regarding `C/C=C/[C@H](O)[C@H](O)/C=C/c1cccc(OC)c1CO`, in the series on HepG2 [2], the inhibition entry was “inactive”. Besides, the inhibition result in the series with HepG2 [3] is “Active”. For the same compound, the Activity result in the series on HepG2 [4] is on record as “Non-toxic”.

Source of the values: ChEMBL document CHEMBL3734747, “Varioxiranols A-G and 19-O-Methyl-22-methoxypre-shamixanthone, PKS and Hybrid PKS-Derived Metabolites from a Sponge-Associated Emericella variecolor Fungus” (J Nat Prod, 2015).
